# In ChEMBL document CHEMBL1136723, “A novel atypical retinoid endowed with proapoptotic and antitumor activity” (J Med Chem, 2003):
# How the values were obtained:
# LNCaP = assay: Antiproliferative effect of compound on LNcaP cell line expressing wild-type p53; format: functional, cell-based; conditions: Homo sapiens
# In short: (§1)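 Human tumor cell lines exposed to drug for 72 h. Growth was measured by cell counting. IC50, the concentration giving 50% inhibition of cell growth, was read from dose–response curves.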
# GBM = assay: Antiproliferative effect of compound on GBM cell line expressing mutant p53; format: functional, cell-based; conditions: Homo sapiens; in short: as §1
# NCI-H460 = assay: Antiproliferative effect of compound on H460 cell line expressing wild-type p53; format: functional, cell-based; conditions: Homo sapiens; in short: as §1
# IGROV-1 [1] = assay: Antiproliferative effect of compound on IGROV-1 cell line expressing wild-type p53; format: functional, cell-based; conditions: Homo sapiens; in short: as §1
# DU-145 [2] = assay: (§2) Apoptosis was determined my morphological analysis of propidium-iodide-stained cells following 24 hr exposure to IC80 (0.5 uM), value expressed as percentage of apoptotic cells versus total cell number; format: functional, Homo sapiens
# IGROV-1 [3] = assay: as §2; format: functional, Homo sapiens
# LoVo = assay: Antiproliferative effect of compound on LoVo cell line expressing wild-type p53; format: functional, cell-based; conditions: Homo sapiens; in short: as §1
# A-431 = assay: Antiproliferative effect of compound on A431 cell line expressing mutant p53; format: functional, cell-based; conditions: Homo sapiens; in short: as §1
# Me665/2/21 = assay: Antiproliferative effect of compound on Me665/2/21 cell line expressing mutant p53; format: functional, cell-based; conditions: Homo sapiens; in short: as §1
# DU-145 [4] = assay: (§3) Apoptosis was determined my morphological analysis of propidium-iodide-stained cells following 72 hr exposure to IC80 (0.5 uM), value expressed as percentage of apoptotic cells versus total cell number; format: functional, Homo sapiens
# IGROV-1 [5] = assay: as §3; format: functional, Homo sapiens
# DU-145 [6] = assay: (§4) Apoptosis was determined my morphological analysis of propidium-iodide-stained cells following 48 hr exposure to IC80 (0.5 uM), value expressed as percentage of apoptotic cells versus total cell number; format: functional, Homo sapiens
# IGROV-1 [7] = assay: as §4; format: functional, Homo sapiens
# U2OS = assay: Antiproliferative effect of compound on U2OS cell line expressing wild-type p53; format: functional, cell-based; conditions: Homo sapiens; in short: as §1
# DU-145 [8] = assay: Antiproliferative effect of compound on DU145 cell line expressing mutant p53; format: functional, cell-based; conditions: Homo sapiens; in short: as §1
# PC-3 = assay: Antiproliferative effect of compound on PC3 cell line; format: functional, cell-based; conditions: Homo sapiens; in short: as §1
# SAOS-2 = assay: Antiproliferative effect of compound on SAOS cell line; format: functional, cell-based; conditions: Homo sapiens; in short: as §1
# HCT-116 = assay: Antiproliferative effect of compound on HCT116 cell line expressing wild-type p53; format: functional, cell-based; conditions: Homo sapiens; in short: as §1
# A2780 = assay: Antiproliferative effect of compound on A2780/DX cell line; format: functional, cell-based; conditions: Homo sapiens; in short: as §1
IC50 (LNCaP) [nM],IC50 (NCI-H460) [nM],IC50 (LoVo) [nM],IC50 (A-431) [nM],IC50 (U2OS) [nM],IC50 (DU-145 [8]) [nM],IC50 (PC-3) [nM],IC50 (HCT-116) [nM],IC50 (A2780) [nM],Compound,IC50 (GBM) [nM],IC50 (IGROV-1 [1]) [nM],Apoptosis (DU-145 [2]) [%],Apoptosis (IGROV-1 [3]) [%],IC50 (Me665/2/21) [nM],Apoptosis (DU-145 [4]) [%],Apoptosis (IGROV-1 [5]) [%],Apoptosis (DU-145 [6]) [%],Apoptosis (IGROV-1 [7]) [%],IC50 (SAOS-2) [nM]
320,430,490,510,440,280,430,680,–,O=C(O)c1ccc2cc(-c3ccc(O)c(C45CC6CC(CC(C6)C4)C5)c3)ccc2c1 [O-DEMETHYLATED ADAPALENE],550,350,16,22,420,30,38,33,15,670
120,190,150,250,260,100,210,320,100,O=C(O)/C=C/c1ccc(-c2ccc(O)c(C34CC5CC(CC(C5)C3)C4)c2)cc1 [ADAROTENE],180,230,24,42,250,50,44,44,46,250
